From ChEMBL document CHEMBL4393654, “Discovery and Early Clinical Development of an Inhibitor of 5-Lipoxygenase Activating Protein (AZD5718) for Treatment of Coronary Artery Disease” (J Med Chem, 2019)
The source made the active and inactive calls. No cut-off for these calls is given here.

Experiments:
[1] = Oral bioavailability in rat at 2.5 umol/kg; type: ADME, organism-based; settings: in vivo
[2] = Half life in human at 60 to 1200 mg, po administered as single dose; type: ADME, organism-based; settings: in vivo
[3] = Cardiotoxicity in conscious telemetered Beagle dog assessed as effect on arterial blood pressure at 0.5 to 30 mg/kg administered as single iv infusion for 2 hrs measured up to 48 hrs post dose by telemetry; type: toxicity, organism-based, Canis lupus familiaris; settings: in vivo
In short: (§1)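 Conscious beagle dogs were given the compound by intravenous infusion. Infusion was set to reach a target plasma concentration 100-fold above the predicted free human Cmax at the therapeutic dose, and cardiovascular parameters were recorded.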

[4] = Cardiotoxicity in rat assessed as effect on histopathological changes measured up to 28 days during compound dosing; type: toxicity; settings: in vivo, 672 h
[5] = Cardiotoxicity in conscious telemetered Beagle dog assessed as effect on left ventricular parameters at 0.5 to 30 mg/kg administered as single iv infusion for 2 hrs measured up to 48 hrs post dose by telemetry; type: toxicity, organism-based, Canis lupus familiaris; settings: in vivo; in short: as §1
[6] = Cardiotoxicity in dog assessed as effect on histopathological changes measured up to 28 days during compound dosing; type: toxicity, Canis lupus familiaris; settings: in vivo, 672 h
[7] = Cardiotoxicity in conscious telemetered Beagle dog assessed as effect on body temperature at 0.5 to 30 mg/kg administered as single iv infusion for 2 hrs measured up to 48 hrs post dose by telemetry; type: toxicity, organism-based, Canis lupus familiaris; settings: in vivo; in short: as §1
[8] = Cardiotoxicity in conscious telemetered Beagle dog assessed as effect on lead 2 electrocardiogram at 0.5 to 30 mg/kg administered as single iv infusion for 2 hrs measured up to 48 hrs post dose by telemetry; type: toxicity, organism-based, Canis lupus familiaris; settings: in vivo; in short: as §1
[9] = molecular target: Bile salt export pump (Homo sapiens, UniProt O95342); assay: Inhibition of recombinant human BSEP expressed in baculovirus infected Sf21 insect cell vesicles assessed as reduction in NBD-taurocholate uptake by fluorescence assay; type: ADME
Chain of Bile salt export pump (O95342 whole entry): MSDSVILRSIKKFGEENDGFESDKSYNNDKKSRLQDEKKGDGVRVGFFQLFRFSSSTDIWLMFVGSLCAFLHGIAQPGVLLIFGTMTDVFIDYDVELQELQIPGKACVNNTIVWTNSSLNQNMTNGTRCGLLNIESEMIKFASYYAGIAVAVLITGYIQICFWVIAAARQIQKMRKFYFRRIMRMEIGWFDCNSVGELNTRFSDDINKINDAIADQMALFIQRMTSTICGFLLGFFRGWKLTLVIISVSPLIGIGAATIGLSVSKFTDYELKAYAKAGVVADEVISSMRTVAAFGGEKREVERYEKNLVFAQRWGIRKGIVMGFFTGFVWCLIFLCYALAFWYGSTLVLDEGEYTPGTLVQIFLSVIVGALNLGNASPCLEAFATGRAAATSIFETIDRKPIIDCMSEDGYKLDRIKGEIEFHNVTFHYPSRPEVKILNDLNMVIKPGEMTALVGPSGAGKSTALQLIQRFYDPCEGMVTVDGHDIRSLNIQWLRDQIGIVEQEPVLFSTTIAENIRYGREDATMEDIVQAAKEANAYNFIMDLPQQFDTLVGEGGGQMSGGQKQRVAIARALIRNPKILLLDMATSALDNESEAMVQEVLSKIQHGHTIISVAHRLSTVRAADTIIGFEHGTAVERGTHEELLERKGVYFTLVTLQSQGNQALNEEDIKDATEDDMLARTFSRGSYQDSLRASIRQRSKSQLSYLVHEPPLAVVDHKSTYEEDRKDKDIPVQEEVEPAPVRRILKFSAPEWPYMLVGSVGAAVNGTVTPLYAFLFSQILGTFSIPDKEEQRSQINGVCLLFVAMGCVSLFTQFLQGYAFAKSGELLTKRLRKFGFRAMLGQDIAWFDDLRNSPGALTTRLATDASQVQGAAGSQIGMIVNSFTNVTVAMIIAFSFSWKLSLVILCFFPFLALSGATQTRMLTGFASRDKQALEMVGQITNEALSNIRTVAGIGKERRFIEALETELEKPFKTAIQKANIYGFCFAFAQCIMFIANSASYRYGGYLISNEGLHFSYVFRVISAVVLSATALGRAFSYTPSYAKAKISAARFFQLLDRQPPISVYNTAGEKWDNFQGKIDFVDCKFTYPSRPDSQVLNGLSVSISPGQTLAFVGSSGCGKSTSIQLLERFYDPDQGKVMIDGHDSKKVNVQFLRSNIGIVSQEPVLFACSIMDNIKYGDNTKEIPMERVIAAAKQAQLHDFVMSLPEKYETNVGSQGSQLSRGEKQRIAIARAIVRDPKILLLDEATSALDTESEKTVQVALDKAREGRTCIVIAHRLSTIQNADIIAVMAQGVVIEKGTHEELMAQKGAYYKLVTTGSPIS

[10] = Cardiotoxicity in dog assessed as effect on cardiac function measured up to 28 days during compound dosing; type: toxicity, Canis lupus familiaris; settings: in vivo, 672 h
[11] = Cardiotoxicity in rat assessed as effect on cardiac function measured up to 28 days during compound dosing; type: toxicity; settings: in vivo, 672 h
[12] = test system: Cytochrome P450; assay: Drug metabolism in human hepatocytes assessed as CYP450-mediated phase-2 glucuronidation/oxidation at 4 uM measured after 120 mins by LC-MS/MS analysis; type: ADME, cell-based, Hepatocyte; settings: 2 h
[13] = Cardiotoxicity in conscious telemetered Beagle dog assessed as effect on heart rate at 0.5 to 30 mg/kg administered as single iv infusion for 2 hrs measured up to 48 hrs post dose by telemetry; type: toxicity, organism-based, Canis lupus familiaris; settings: in vivo; in short: as §1
[14] = Cardiotoxicity in conscious telemetered Beagle dog; type: toxicity, Canis lupus familiaris
[15] = molecular target: Prostaglandin G/H synthase 1 (Homo sapiens) (UniProt P23219); assay: Activity at COX1 in human whole blood assessed as effect on […] production by EIA; type: tissue-based
Chain of Prostaglandin G/H synthase 1 (Homo sapiens) (P23219 whole entry): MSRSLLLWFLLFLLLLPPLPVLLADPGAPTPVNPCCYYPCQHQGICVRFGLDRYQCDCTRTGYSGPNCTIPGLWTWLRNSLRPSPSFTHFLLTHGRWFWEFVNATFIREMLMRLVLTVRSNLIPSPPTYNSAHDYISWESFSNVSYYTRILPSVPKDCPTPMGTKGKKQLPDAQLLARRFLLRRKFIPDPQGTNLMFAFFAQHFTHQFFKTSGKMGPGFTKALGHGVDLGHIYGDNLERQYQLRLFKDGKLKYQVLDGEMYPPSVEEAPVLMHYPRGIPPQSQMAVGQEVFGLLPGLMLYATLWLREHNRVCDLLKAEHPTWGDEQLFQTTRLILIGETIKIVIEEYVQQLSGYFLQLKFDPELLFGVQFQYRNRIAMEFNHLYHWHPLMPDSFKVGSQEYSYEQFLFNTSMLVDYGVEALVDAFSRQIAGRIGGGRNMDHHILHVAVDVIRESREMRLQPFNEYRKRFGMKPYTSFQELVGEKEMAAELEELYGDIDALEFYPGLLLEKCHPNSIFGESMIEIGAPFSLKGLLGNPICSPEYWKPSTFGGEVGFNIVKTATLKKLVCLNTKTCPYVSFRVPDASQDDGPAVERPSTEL

[16] = molecular target: T1, Arachidonate 5-lipoxygenase-activating protein (Homo sapiens, UniProt P20292); assay: Inhibition of [3H]MK0591 binding to human FLAP expressed in […] cell membranes measured after 60 to 80 mins by microbeta scintillation counting method
T1 sequence (P20292 whole entry): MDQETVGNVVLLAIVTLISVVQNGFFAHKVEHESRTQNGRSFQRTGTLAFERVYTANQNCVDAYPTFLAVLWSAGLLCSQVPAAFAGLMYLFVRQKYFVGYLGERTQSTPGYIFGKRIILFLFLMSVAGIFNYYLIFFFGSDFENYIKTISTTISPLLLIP

[17] = Oral bioavailability in rat at 2 umol/kg; type: ADME, organism-based; settings: in vivo
[18] = test system: HepG2; assay: Cytotoxicity against human HepG2 cells assessed as reduction in ATP depletion in presence of glucose/galactose; type: cell-based
[19] = Volume of distribution at steady state in Beagle dog at 1 umol/kg, iv; type: ADME, Canis lupus familiaris; settings: in vivo, read-out: Vdss
[20] = test system: THP-1; assay: Cytotoxicity against human THP1 cells assessed as reduction in cell viability measured after 48 hrs by resazurin assay; type: cell-based; settings: THP-1, 48 h
[21] = organism: Homo sapiens; assay: Selectivity ratio of compound effect on activity at COX1 in human whole blood to IC50 for FLAP in human whole blood
[22] = test system: Cytochrome P450; assay: Drug metabolism in human hepatocytes assessed as CYP450-mediated oxidation at 4 uM measured after 120 mins by LC-MS/MS analysis; type: ADME, cell-based, Hepatocyte; settings: 2 h
[23] = molecular target: T2, Arachidonate 5-lipoxygenase-activating protein (Homo sapiens) (UniProt P20292); assay: Inhibition of FLAP in human whole blood assessed as reduction in calcium ionophore-stimulated LTB4 production preincubated for 4 hrs followed by calcium ionophore stimulation and measured after 20 mins by EIA; type: tissue-based
T2 sequence (whole entry): T1 sequence (P20292 whole entry)
In short: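 Fresh human whole blood was incubated with compound for 4 h, then stimulated with calcium ionophore, and LTB4 production was measured as the 5-LO pathway read-out. IC50 was also converted to a free value: IC50 × (Fu/100), where Fu = 100 − human plasma protein binding (%).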

[24] = molecular target: T3, Prostaglandin G/H synthase 2 (Homo sapiens) (UniProt P35354); assay: Activity at COX2 in human whole blood assessed as effect on LPS-induced PGE2 production preincubated for 15 mins followed by LPS-stimulation and measured after overnight incubation by EIA; type: tissue-based
T3 sequence (whole entry): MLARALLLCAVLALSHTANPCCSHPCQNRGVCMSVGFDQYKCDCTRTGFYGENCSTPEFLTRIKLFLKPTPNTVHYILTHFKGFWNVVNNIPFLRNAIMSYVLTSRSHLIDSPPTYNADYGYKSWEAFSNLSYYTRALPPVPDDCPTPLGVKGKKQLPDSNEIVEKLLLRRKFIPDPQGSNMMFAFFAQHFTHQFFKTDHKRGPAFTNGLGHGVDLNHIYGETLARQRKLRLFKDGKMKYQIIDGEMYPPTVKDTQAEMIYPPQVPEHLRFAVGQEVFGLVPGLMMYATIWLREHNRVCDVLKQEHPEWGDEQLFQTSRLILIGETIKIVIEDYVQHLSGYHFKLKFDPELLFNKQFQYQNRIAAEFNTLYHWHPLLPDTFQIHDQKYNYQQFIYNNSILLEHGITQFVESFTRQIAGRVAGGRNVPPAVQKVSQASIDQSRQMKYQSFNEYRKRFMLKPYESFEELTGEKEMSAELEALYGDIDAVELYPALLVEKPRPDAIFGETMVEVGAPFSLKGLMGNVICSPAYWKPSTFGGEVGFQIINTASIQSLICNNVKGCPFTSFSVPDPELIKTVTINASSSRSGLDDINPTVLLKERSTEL

[25] = organism: Homo sapiens; assay: Selectivity ratio of compound effect on activity at COX2 in human whole blood to IC50 for FLAP in human whole blood
[26] = Clearance in Beagle dog at 1 umol/kg, iv; type: ADME, Canis lupus familiaris; settings: in vivo
[27] = Half life in Beagle dog at 1 umol/kg, iv; type: ADME, Canis lupus familiaris; settings: in vivo
[28] = test system: Cytochrome P450; assay: Drug metabolism in human hepatocytes assessed as CYP450-mediated phase-2 glucuronidation/ketone reduction at 4 uM measured after 120 mins by LC-MS/MS analysis; type: ADME, cell-based, Hepatocyte; settings: 2 h
[29] = Oral bioavailability in rat at 2.8 umol/kg; type: ADME, organism-based; settings: in vivo
[30] = Clearance in rat at 2 umol/kg, iv; type: ADME; settings: in vivo
[31] = Volume of distribution at steady state in rat at 2 umol/kg, iv; type: ADME; settings: in vivo, read-out: Vdss
[32] = Half life in rat at 2 umol/kg, iv; type: ADME; settings: in vivo
[33] = Oral bioavailability in Beagle dog at 4.2 umol/kg; type: ADME, organism-based, Canis lupus familiaris; settings: in vivo

Cc1cc(-c2ccc(C(=O)[C@@H]3CCCC[C@H]3C(=O)Nc3cnn4c3C(=O)NCC4)cc2)[nH]n1
bioavailability [1]: 14%
half-life [2]: 12 h
Activity [3]: Non-Toxic
Activity [4]: Non-Toxic
Activity [5]: Non-Toxic
Activity [6]: Non-Toxic
Activity [7]: Non-Toxic
Activity [8]: Non-Toxic
IC50 [9]: 74 to 340 µM
Activity [10]: Non-Toxic
Activity [11]: Non-Toxic
Drug metabolism [12]: Metabolite_Detected
Activity [13]: Non-Toxic
Activity [14]: Non-Toxic

Cc1cc(-c2ccc(C(=O)[C@@H]3CCCC[C@H]3C(=O)Nc3cnn(C)c3C(=O)NOC(C)(C)C)cc2)[nH]n1
Activity [15]: inactive
IC50 [16]: 0.0058 µM
bioavailability [17]: 12%
IC50 [18]: > 250 µM
Vd [19]: 0.4 L/kg
IC50 [20]: > 250 µM
Selectivity ratio [21]: > 100
Drug metabolism [22]: Metabolite_Detected
fIC50 [23]: 1.6 nM
Activity [24]: inactive
Selectivity ratio [25]: > 100
clearance [26]: 2 mL/min/kg
half-life [27]: 7 h

Cc1cc(-c2ccc(C(=O)[C@@H]3CCCC[C@H]3C(=O)Nc3cnn(C)c3S(N)(=O)=O)cc2)[nH]n1
Drug metabolism [28]: Metabolite_Detected
bioavailability [29]: 14%
clearance [30]: 10 mL/min/kg
Vd [31]: 1.3 L/kg
half-life [32]: 2.9 h
bioavailability [33]: 65%
